Laboratory results reported in ChEMBL document CHEMBL1146076, “Identification of potent and selective inhibitors of PDGF receptor autophosphorylation” (J Med Chem, 2006).

Key:
[1] = target: Platelet-derived growth factor receptor alpha (Homo sapiens, UniProt P16234); experiment: Inhibition of PDGFR alpha phosphorylation in G292 cell; type: functional, cell-based
Procedure, shortened: (§1)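 Cell-based ELISA on intact cells: PDGFR-α in G292 cells, c-kit in M07e cells, both quiesced in 0.1% FBS medium. Serial compound concentrations were added for 1 h at 37 °C, then 50 ng/mL PDGF-AA (G292) or SCF (M07e) was added. Lysates were captured on anti-phosphotyrosine (PY-20) plates overnight at 4 °C. Detection used anti-PDGFR-α or anti-c-kit plus HRP, read at A450. IC50 is the mean of two tests.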

[2] = target: Mast/stem cell growth factor receptor Kit (Homo sapiens, UniProt P10721); experiment: Inhibition of c-kit receptor phosphorylation in M07e cell; type: functional, cell-based; procedure, shortened: as §1
Mast/stem cell growth factor receptor Kit, sequence (P10721 whole entry): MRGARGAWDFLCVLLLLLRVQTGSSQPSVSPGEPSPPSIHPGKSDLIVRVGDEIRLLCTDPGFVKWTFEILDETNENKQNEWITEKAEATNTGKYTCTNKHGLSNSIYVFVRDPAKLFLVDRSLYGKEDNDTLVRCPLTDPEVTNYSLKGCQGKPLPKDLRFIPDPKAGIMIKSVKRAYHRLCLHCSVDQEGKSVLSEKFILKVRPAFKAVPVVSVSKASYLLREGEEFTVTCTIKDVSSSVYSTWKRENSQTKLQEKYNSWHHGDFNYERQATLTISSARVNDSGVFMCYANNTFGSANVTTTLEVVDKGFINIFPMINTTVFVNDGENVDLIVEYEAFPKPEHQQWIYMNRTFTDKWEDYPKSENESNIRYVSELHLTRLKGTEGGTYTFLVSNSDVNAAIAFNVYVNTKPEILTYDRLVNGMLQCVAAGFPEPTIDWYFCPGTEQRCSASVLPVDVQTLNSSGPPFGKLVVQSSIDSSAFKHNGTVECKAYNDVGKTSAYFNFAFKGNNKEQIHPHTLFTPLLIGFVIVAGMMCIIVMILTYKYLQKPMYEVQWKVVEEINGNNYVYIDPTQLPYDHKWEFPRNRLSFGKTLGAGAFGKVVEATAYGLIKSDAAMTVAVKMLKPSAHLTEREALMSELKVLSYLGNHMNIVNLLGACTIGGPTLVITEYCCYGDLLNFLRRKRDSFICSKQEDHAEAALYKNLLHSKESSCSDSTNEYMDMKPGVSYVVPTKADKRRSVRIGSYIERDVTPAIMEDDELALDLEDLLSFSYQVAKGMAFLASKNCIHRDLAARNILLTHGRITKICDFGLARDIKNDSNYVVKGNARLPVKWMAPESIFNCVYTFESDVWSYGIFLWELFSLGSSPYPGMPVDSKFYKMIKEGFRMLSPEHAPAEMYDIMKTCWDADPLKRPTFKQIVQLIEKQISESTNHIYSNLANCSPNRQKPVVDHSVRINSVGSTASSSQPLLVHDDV

Platelet-derived growth factor receptor alpha, sequence (P16234 whole entry): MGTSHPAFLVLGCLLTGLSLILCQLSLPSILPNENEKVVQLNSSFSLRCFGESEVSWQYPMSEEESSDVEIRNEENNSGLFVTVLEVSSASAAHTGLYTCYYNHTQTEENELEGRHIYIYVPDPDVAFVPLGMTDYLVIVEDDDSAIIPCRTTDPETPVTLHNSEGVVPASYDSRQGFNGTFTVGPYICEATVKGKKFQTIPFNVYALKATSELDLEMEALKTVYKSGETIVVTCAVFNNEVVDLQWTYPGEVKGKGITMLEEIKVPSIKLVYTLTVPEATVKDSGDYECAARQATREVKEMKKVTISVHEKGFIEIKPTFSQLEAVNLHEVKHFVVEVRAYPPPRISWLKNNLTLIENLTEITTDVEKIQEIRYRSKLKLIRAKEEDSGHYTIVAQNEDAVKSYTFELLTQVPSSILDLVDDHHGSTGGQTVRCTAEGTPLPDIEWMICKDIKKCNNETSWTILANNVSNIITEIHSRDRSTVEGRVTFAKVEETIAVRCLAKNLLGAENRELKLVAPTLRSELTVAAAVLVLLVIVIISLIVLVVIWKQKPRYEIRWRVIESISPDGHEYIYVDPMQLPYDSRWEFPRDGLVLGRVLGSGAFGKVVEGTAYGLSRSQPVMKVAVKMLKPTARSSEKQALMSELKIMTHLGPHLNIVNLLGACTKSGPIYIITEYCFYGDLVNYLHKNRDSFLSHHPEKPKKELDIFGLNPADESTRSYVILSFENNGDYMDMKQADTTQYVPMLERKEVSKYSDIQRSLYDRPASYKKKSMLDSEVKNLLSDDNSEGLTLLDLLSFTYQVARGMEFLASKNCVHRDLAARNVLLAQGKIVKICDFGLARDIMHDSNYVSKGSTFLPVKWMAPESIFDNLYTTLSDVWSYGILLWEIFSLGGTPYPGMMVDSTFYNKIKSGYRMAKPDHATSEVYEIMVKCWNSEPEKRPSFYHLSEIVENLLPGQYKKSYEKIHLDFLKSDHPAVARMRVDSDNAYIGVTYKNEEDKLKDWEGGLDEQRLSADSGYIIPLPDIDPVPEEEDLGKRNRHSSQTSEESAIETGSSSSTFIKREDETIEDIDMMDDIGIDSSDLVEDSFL

SMILES	IC50 [1]	IC50 [2]
COc1cc2ncnc(Oc3ccc(NC(=O)NCCC4CCCCC4)cc3)c2cc1OC	9 nM	< 30 nM
COc1cc2nccc(Oc3ccc(NC(=S)NC(=O)c4ccccc4Cl)cc3)c2cc1OC	5 nM	–
COc1cc2nccc(Oc3ccc(NC(=S)NC(=O)C4CCCCC4)cc3)c2cc1OC	15 nM	–
COc1cc2nccc(Oc3ccc(NC(=S)NC(=O)c4ccccc4)cc3)c2cc1OC	8 nM	–
COc1cc2nccc(Oc3ccc(NC(=O)NCCC4CCCCC4)cc3)c2cc1OC	6 nM	< 30 nM
COc1cc2nccc(Oc3ccc(NC(=O)NC4CCCCC4)cc3)c2cc1OC	12 nM	22 nM
COc1cc2nccc(Oc3ccc(NC(=O)OCCC4CCCCC4)cc3)c2cc1OC	18 nM	80 nM
COc1cc2ncnc(Oc3ccc(NC(=S)NCc4ccccc4)cc3)c2cc1OC	46 nM	303 nM
COc1cc2nccc(Oc3ccc(NC(=O)Oc4ccccc4)cc3)c2cc1OC	5 nM	–
COc1cc2ncnc(Oc3ccc(NC(=O)NC4CCCCC4)cc3)c2cc1OC	7 nM	27 nM
COc1cc2nccc(Oc3ccc(NC(=S)NC4CCCCC4)cc3)c2cc1OC	40 nM	69 nM
COc1cc2ncnc(Oc3ccc(NC(=S)NCC4CCCCC4)cc3)c2cc1OC	37 nM	153 nM
